In ChEMBL document CHEMBL4346761, “Microwave-Assisted Organic Synthesis, structure-activity relationship, kinetics and molecular docking studies of non-cytotoxic benzamide derivatives as selective butyrylcholinesterase inhibitors” (Bioorg Med Chem, 2019):
Active and inactive are the calls of the source. No cut-off for these calls is given here.

Tests used:
Cholinesterase [1] = target: T1, Cholinesterase (Equus caballus, UniProt P81908); experiment: Uncompetitive inhibition of equine serum BChE using varying levels of […] chloride as substrate by Lineweaver-Burk plot analysis
T1 sequence (P81908 whole entry): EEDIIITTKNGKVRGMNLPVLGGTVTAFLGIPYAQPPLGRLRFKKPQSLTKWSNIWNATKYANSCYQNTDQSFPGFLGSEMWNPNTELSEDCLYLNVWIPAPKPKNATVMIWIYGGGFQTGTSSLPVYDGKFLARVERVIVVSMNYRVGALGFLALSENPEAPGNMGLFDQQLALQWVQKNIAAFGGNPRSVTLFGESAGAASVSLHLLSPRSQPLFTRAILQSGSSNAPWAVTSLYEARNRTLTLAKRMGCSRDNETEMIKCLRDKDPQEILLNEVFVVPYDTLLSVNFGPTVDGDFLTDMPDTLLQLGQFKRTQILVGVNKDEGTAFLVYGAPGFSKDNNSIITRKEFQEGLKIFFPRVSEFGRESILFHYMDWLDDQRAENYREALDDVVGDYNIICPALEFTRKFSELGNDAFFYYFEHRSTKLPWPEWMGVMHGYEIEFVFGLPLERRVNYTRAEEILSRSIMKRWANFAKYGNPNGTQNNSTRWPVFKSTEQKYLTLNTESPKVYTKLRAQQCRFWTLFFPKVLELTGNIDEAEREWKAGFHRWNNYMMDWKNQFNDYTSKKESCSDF

Cholinesterase [2] = target: T1, Cholinesterase; experiment: (§1) Inhibition of equine serum BChE using […] chloride as substrate preincubated for 15 mins followed by substrate addition and measured after 15 mins under dark condition by Ellman's method
How it was run: (§2)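 Modified Ellman assay. Equine serum BChE (51.732 mU) was preincubated 15 min at 25 °C with test compound (dissolved in methanol) in 100 mM sodium phosphate buffer, pH 8.0. Butyrylthiocholine chloride (0.5 mM) was added for 15 min in the dark, then DTNB (0.5 mM) was added. Absorbance was read at 412 nm and mean IC50 values were derived.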

[3] = target: Acetylcholinesterase (Electrophorus electricus) (UniProt O42275); experiment: Inhibition of electric eel AChE using acetylthiocholine iodide as substrate preincubated for 15 mins followed by substrate addition and measured after 15 mins under dark condition by Ellman's method
Acetylcholinesterase (Electrophorus electricus), sequence (O42275 24-633 limits assumed): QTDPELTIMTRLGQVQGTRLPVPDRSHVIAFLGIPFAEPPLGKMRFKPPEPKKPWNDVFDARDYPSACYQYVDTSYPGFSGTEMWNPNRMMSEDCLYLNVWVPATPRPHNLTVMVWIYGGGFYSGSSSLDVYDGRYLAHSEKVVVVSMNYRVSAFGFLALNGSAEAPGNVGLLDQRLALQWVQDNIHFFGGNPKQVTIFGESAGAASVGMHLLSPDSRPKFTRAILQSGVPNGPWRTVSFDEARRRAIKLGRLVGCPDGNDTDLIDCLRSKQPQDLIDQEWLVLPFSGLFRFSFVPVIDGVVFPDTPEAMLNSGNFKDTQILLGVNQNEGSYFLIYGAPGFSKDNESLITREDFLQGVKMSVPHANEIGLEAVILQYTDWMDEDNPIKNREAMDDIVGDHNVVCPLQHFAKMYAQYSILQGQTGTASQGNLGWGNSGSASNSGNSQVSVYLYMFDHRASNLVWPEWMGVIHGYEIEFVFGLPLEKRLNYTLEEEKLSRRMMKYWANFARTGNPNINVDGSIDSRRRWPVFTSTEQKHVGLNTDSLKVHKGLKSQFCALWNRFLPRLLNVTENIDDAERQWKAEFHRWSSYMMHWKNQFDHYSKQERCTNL
How it was run: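 Modified Ellman assay. Electric eel AChE (0.002 mU) was preincubated 15 min at 25 °C with test compound (dissolved in methanol) in 100 mM sodium phosphate buffer, pH 8.0. Acetylthiocholine iodide (0.5 mM) and DTNB were added. After 15 min in the dark, absorbance was read at 412 nm.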

NIH3T3 [4] = experiment: Cytotoxicity against mouse 3T3 cells at 1 to 30 uM measured after 48 hrs by MTT assay relative to control; format: cell-based; conditions: nih3t3, 48 h
How it was run: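 MTT colorimetric read-out. Cells seeded at 3x10^5 in 100 µL medium and left 24 h to attach. Medium then replaced with fresh medium plus test compound (1 to 30 µM). Incubated 48 h at 37 °C, 5% CO2, 90% humidity. MTT added, 4 h incubation. Formazan dissolved in DMSO, absorbance read at 540 nm. IC50 values calculated.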

[5] = target: Cholinesterase (Equus caballus) (UniProt P81908); experiment: Inhibition of equine serum BChE using […] chloride as substrate preincubated for 15 mins followed by substrate addition and measured after 15 mins under dark condition by Ellman's method relative to control; parameters: concentration or dose not given beside the values; how it was run: as §2
Cholinesterase (Equus caballus), sequence (P81908 whole entry): as the sequence (P81908 whole entry) above

NIH3T3 [6] = experiment: Cytotoxicity against mouse 3T3 cells measured after 48 hrs by MTT assay relative to control; format: cell-based; conditions: nih3t3, 48 h
How it was run: (§3)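 Cells seeded at 3x10^5 per well in medium and allowed to attach. After 24 h the medium was replaced with fresh medium plus test compound (1 to 30 µM). Plates were held 48 h at 37 °C, 5% CO2, 90% humidity. MTT was added for 4 h, formazan dissolved in DMSO, and absorbance read at 540 nm. IC50 values were calculated.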

NIH3T3 [7] = experiment: Cytotoxicity against mouse 3T3 cells measured after 48 hrs by MTT assay; format: cell-based; conditions: NIH3T3, 48 h; how it was run: as §3
Cholinesterase [8] = target: T1, Cholinesterase; experiment: Mixed inhibition of equine serum BChE using varying levels of […] chloride as substrate by Lineweaver-Burk plot analysis
How it was run: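 Kinetics for BChE in the Ellman format with varied substrate. Inhibition mode was assigned from Lineweaver-Burk plots, secondary replots (slope vs inhibitor concentration) and Dixon plots. Apparent Km and Vmax were determined.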

[9] = target: Cholinesterase (Equus caballus) (UniProt P81908); experiment: as §1; how it was run: as §2
[10] = target: Cholinesterase (Equus caballus) (UniProt P81908); experiment: Potency index, ratio of donepezil IC50 to test compound IC50 for equine serum BChE

Structure (SMILES)	Ki (Cholinesterase [1])	IC50 (Cholinesterase [2])	inhibition [3]	Activity (NIH3T3 [4])	inhibition [5]	Activity (NIH3T3 [6])	IC50 (NIH3T3 [7])	Ki (Cholinesterase [8])	inhibition [9]	Ratio IC50 [10]
O=C(Nc1c(Cl)cccc1Cl)c1ccc(F)cc1F	27.6 µM	18.7 µM	inactive	34%	80.7%	–	–	–	–	–
C[C@@H]1C[C@@H]([C@H](O)CC2CC(=O)NC(=O)C2)C(=O)[C@@H](C)C1 [CYCLOHEXIMIDE]	–	–	–	–	–	95%	0.8 µM	–	–	–
O=C(Nc1c(Cl)cccc1Cl)c1ccccc1Br	2.4 µM	1.1 µM	inactive	41%	88%	–	–	–	–	–
O=C(Nc1c(Cl)cccc1Cl)c1ccc(Br)cc1	–	0.8 µM	inactive	49%	84%	–	–	2.6 µM	–	–
O=C(Nc1c(Cl)cccc1Cl)c1cccc([N+](=O)[O-])c1	–	–	inactive	41%	–	–	–	–	inactive	–
COc1cccc(C(=O)Nc2c(Cl)cccc2Cl)c1	–	5.5 µM	inactive	14.8%	95.2%	–	–	13 µM	–	–
CCOc1ccccc1C(=O)Nc1c(Cl)cccc1Cl	–	6 µM	inactive	15%	112%	–	–	–	–	–
COc1cc(C(=O)Nc2c(Cl)cccc2Cl)cc(OC)c1OC	23.5 µM	20.8 µM	inactive	48%	69.2%	–	–	–	–	–
O=C(Nc1c(Cl)cccc1Cl)c1c(F)cccc1F	5.6 µM	12.6 µM	inactive	34%	70.6%	–	–	–	–	–
O=C(Nc1c(Cl)cccc1Cl)c1ccccc1	–	1.3 µM	inactive	33%	100%	–	–	4.4 µM	–	10
Cc1ccc(C(=O)Nc2c(Cl)cccc2Cl)cc1[N+](=O)[O-]	–	165 µM	inactive	40%	69.1%	–	–	–	–	–
COc1ccc(C(=O)Nc2c(Cl)cccc2Cl)cc1	–	11.3 µM	inactive	32%	90.7%	–	–	18 µM	–	–
O=C(Nc1c(Cl)cccc1Cl)c1ccc(F)cc1	–	16.1 µM	inactive	29%	86.5%	–	–	9.9 µM	–	–
